Data set [1] in a line: Selectivity ratio of IC50 for human MGC803 cells to IC50 for mouse BAF3 cells expressing TPR-MET. The data set is classed as ADME, cell-based. In a few lines:
(§1)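 Both IC50s in each ratio come from one proliferation assay. Cells were seeded and exposed the next day to a range of concentrations for 72 h, then read by SRB or MTT. IC50s were fitted by four-parameter concentration–response, with each concentration at least in triplicate and at least 2 experiments. BaF3/TPR-Met is murine pre-B BaF3 transfected with TPR-MET and puromycin-selected.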

Data set [2] in a line: Antitumor activity against human MKN45 cells xenografted in athymic nude mouse assessed as tumor growth inhibition at 6.25 mg/kg, po bid for 21 days measured twice a week during compound dosing relative to control. It is filed as functional. The conditions noted are these: MKN-45, po, 504 h, read-out: TGI. In outline: (§2)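 Nude mice bearing s.c. tumours. Cells were first grown s.c. to 700–800 mm³, then 1.5 mm³ fragments were transplanted s.c. into the right flank. Mice were randomised at 100–200 mm³ (n=6 treated, n=12 vehicle) and dosed orally twice daily for 21 days. Caliper measurement twice weekly; TV = length×width²/2. TGI taken on the final day versus vehicle; Student's t test.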
Background: Xenograft models place foreign cells or tissue in a host animal.

Data set [3] is described as follows: Selectivity ratio of IC50 for human NCI-H226 cells to IC50 for mouse BAF3 cells expressing TPR-MET. It is filed as ADME, cell-based. In a few lines:
as §1

Data set [4] is described as follows: Selectivity ratio of IC50 for human NCI-H460 cells to IC50 for mouse BAF3 cells expressing TPR-MET. It is filed as ADME, cell-based. In a few lines: as §1
The target in data set [5] is Proto-oncogene tyrosine-protein kinase Src (Homo sapiens) (UniProt P12931). Description: Inhibition of recombinant c-Src (unknown origin) using poly (Glu, Tyr) 4:1 as substrate at 1000 nM incubated for 60 mins by ELISA relative to control. In outline:
(§3)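 Recombinant tyrosine kinases assayed on wells precoated with poly(Glu,Tyr)4:1 (20 µg/mL). ATP 10 µmol/L in HEPES pH 7.4 buffer with MgCl2, MnCl2, Na3VO4 and DTT; compound in 1% DMSO, 1% DMSO as control. Reaction 60 min at 37 °C. Phosphotyrosine detected with PY99 and HRP anti-mouse, o-phenylenediamine, A490. Inhibition % relative to control; two experiments.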
(An ELISA detects its analyte on a solid surface through an enzyme-linked reagent.)

The test system of data set [6] is Mus musculus. Description: Toxicity in athymic nude mouse xenografted with human EBC1 cells assessed as body weight loss at 6.25 to 25 mg/kg, po bid for 21 days measured twice a week during compound dosing. It is filed as organism-based. The conditions noted are these: in vivo, 504 h. In outline:
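Nude mice carrying s.c. EBC-1 tumor fragments, randomized at 100–200 mm³ (n=6 treated, n=12 vehicle). Dosed orally twice daily for 21 days. Body weight and caliper tumor volume measured twice weekly.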

The target of data set [7] is Receptor tyrosine-protein kinase erbB-4 (Homo sapiens) (UniProt Q15303). Description: Inhibition of recombinant ERBB4 (unknown origin) using poly (Glu, Tyr) 4:1 as substrate at 1000 nM incubated for 60 mins by ELISA relative to control. In a few lines: as §3
Receptor tyrosine-protein kinase erbB-4 (Homo sapiens), sequence (Q15303 whole entry): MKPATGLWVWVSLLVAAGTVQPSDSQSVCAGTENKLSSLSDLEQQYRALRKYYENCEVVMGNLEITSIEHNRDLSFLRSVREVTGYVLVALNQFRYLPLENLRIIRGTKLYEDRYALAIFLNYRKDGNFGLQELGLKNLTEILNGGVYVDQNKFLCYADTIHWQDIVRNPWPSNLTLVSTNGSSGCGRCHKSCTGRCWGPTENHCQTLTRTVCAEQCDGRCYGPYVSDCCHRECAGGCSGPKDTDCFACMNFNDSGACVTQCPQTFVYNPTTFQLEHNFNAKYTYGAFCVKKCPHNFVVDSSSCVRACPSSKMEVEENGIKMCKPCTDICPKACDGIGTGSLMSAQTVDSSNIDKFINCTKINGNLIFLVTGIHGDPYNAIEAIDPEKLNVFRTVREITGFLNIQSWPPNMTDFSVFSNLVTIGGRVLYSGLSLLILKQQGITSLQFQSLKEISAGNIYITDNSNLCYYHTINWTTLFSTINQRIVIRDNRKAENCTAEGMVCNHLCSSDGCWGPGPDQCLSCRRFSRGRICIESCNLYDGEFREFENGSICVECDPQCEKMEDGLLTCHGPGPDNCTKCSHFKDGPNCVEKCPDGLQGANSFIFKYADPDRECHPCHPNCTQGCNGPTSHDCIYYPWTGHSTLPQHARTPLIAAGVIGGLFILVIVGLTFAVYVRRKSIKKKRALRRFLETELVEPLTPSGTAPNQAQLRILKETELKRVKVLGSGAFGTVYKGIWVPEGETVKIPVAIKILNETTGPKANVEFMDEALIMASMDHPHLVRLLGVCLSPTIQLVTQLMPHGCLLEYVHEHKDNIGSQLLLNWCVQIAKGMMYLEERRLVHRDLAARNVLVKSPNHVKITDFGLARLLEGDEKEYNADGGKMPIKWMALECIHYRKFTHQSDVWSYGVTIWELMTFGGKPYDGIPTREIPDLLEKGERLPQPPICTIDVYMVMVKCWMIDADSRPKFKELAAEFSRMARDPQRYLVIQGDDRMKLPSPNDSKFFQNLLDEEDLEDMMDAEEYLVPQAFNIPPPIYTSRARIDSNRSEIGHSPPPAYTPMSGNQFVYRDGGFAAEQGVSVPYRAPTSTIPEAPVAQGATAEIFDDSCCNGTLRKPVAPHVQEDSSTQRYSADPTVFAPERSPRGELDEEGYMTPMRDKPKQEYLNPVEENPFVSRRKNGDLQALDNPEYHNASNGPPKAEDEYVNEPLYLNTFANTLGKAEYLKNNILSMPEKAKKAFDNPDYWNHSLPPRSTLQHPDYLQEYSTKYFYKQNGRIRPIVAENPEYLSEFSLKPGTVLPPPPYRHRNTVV
Data set [8] addresses Hepatocyte growth factor receptor (Canis lupus familiaris) (UniProt Q75ZY9). Description: Inhibition of c-Met in MDCK cells assessed as inhibition of HGF-induced cell scattering after 24 hrs by crystal violet staining based microscopic analysis. In a few lines:
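MDCK cells, 1.5×10^3 per well, grown overnight, then given increasing compound concentrations plus HGF (100 ng/mL). Incubated 24 h at 37 °C, 5% CO2. Fixed in 4% paraformaldehyde 15 min, stained with 0.2% crystal violet and imaged by microscopy. Three independent experiments.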

Data set [9] is described as follows: Tmax in Sprague-Dawley rat at 10 mg/kg, po administered as single dose. The data set is classed as ADME, organism-based. The conditions noted are these: in vivo. In outline:
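Male Sprague-Dawley rats (n=3), single dose. IV 2 mg/kg in 1% DMA/9% Cremophor/90% saline; PO 10 mg/kg in 0.5% CMC-Na. For one compound, IV 10 mg/kg in DMSO/Tween 80/PEG40 and PO 10 mg/kg in 10% DMSO/5% Tween 80/85% saline.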

The target in data set [10] is T1, Hepatocyte growth factor receptor (Homo sapiens, UniProt P08581). Description: Inhibition of c-Met phosphorylation at Tyrosine 1235 in HGF stimulated human U87MG cells at 10 nM after 1 hr by Western blot analysis. The data set is classed as cell-based. The conditions noted are these: U-87MG ATCC. In a few lines: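 U87MG cells serum-starved 24 h, pretreated with compound 1 h at 37 °C, then stimulated with HGF (100 ng/mL) for 15 min. Lysed in 1× SDS sample buffer, resolved by 10% SDS-PAGE and blotted to nitrocellulose. Probed for phospho-c-Met, phospho-ERK1/2, phospho-AKT and totals, with GAPDH as loading control. ECL detection.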
T1 sequence (P08581 whole entry): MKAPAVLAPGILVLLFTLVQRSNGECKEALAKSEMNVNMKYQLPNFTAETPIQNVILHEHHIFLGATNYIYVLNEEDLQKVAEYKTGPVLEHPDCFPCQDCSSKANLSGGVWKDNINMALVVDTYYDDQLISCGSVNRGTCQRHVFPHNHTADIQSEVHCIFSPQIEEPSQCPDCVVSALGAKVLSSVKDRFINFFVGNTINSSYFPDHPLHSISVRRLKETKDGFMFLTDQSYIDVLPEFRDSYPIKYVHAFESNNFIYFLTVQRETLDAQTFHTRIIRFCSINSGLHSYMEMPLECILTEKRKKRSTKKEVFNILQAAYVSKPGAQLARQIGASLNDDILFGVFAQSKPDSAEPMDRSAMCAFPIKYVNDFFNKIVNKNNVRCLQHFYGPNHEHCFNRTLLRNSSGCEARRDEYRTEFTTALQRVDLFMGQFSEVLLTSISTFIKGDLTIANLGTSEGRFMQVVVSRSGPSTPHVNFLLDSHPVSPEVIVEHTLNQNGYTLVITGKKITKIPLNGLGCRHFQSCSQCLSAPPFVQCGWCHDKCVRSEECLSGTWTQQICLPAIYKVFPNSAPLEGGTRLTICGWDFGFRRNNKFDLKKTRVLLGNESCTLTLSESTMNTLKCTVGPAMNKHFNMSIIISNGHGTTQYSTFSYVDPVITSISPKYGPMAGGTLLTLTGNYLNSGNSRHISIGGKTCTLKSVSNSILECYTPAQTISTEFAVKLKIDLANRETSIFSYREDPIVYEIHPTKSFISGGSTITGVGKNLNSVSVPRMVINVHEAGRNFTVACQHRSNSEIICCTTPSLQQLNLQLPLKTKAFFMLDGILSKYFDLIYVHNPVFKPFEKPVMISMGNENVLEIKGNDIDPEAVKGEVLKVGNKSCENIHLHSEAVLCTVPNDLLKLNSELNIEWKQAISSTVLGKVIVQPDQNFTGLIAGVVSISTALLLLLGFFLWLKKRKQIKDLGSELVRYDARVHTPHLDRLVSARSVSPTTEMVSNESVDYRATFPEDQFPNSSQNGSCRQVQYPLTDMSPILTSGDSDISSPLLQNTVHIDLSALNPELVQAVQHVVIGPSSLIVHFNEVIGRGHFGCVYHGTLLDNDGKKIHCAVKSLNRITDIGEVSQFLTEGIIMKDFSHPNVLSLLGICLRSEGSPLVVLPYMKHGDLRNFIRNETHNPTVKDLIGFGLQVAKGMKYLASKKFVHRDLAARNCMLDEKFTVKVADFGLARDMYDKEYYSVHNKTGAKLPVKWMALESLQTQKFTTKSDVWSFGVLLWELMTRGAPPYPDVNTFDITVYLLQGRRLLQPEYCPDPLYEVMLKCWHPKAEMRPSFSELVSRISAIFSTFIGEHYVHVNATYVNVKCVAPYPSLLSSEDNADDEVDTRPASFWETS
A general note: In western blotting, separated proteins are transferred to a membrane and probed.

Data set [11] can be described thus: Selectivity ratio of IC50 for human NCI-HCC827 cells to IC50 for human MKN45 cells. The data set is classed as ADME, cell-based. The conditions noted are these: mkn-45. In outline:
as §1

Data set [12] is described as follows: Selectivity ratio of IC50 for human NCI-H661 cells to IC50 for human MKN45 cells. The conditions noted are these: mkn-45. The data set is classed as ADME, cell-based. In a few lines:
as §1

The target of data set [13] is Tyrosine-protein kinase receptor UFO (Homo sapiens, UniProt P30530). Briefly: Inhibition of recombinant AXL (unknown origin) using poly (Glu, Tyr) 4:1 as substrate incubated for 60 mins by ELISA.
The target of data set [14] is T1, Hepatocyte growth factor receptor. Description: Inhibition of c-Met in human MKN45 cells assessed as reduction in ERK phosphorylation at Tyrosine 204 at 10 nM after 1 hr by Western blot analysis. The data set is classed as cell-based. The conditions noted are these: MKN-45. In outline: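 EBC-1 or MKN45 cells treated with compound 1 h at 37 °C without HGF, then lysed in 1× SDS sample buffer. Lysates run on 10% SDS-PAGE and transferred to nitrocellulose. Probed with antibodies to c-Met, phospho-c-Met, phospho-ERK1/2, phospho-AKT, AKT and GAPDH, then HRP secondary. ECL detection.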

Data set [15] in a line: Selectivity ratio of IC50 for human SNU1 cells to IC50 for mouse BAF3 cells expressing TPR-MET. The data set is classed as ADME, cell-based.
Data set [16] in a line: Antitumor activity against human EBC1 cells xenografted in athymic nude mouse assessed as tumor growth inhibition at 25 mg/kg, po bid for 21 days measured twice a week during compound dosing relative to control. The data set is classed as functional. The conditions noted are these: EBC-1, po, 504 h, read-out: TGI. In outline: as §2
For data set [17], the system named is MDA-MB-231. Description: Antiproliferative activity against human MDA-MB-231 cells after 72 hrs by SRB or MTT assay. The settings on record: MDA-MB-231, 72 h. The data set is classed as functional, cell-based. In a few lines: (§4)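 Cells seeded, exposed next day to a range of concentrations for 72 h. Growth read by sulforhodamine B or MTT. IC50 from four-parameter concentration-response fit. Each concentration tested at least in triplicate, with at least 2 experiments.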

Data set [18] in a line: Antiproliferative activity against human NCI-HCC827 cells after 72 hrs by SRB or MTT assay. It is filed as functional, cell-based. The conditions noted are these: HCC827, 72 h. In a few lines: as §4
The nature of data set [19]: Selectivity ratio of IC50 for human PANC1 cells to IC50 for mouse BAF3 cells expressing TPR-MET. It is filed as ADME, cell-based. In a few lines: (§5)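 Each cell line was seeded in 96-well plates, then exposed the next day to a range of compound concentrations for 72 h. Growth was read by SRB or MTT assay, and IC50 was fitted by a four-parameter concentration-response curve. Each concentration was run at least in triplicate, in at least 2 experiments. BaF3/TPR-Met are murine pre-B BaF3 cells transfected with TPR-MET cDNA and selected in puromycin.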

A short description of data set [20]: Selectivity ratio of IC50 for human SMMC7721 cells to IC50 for human MKN45 cells. The data set is classed as ADME, cell-based. The settings on record: smmc-7721. In outline: as §5

Data on one compound can be found in ChEMBL document CHEMBL3797175, “Discovery of 6-(difluoro(6-(4-fluorophenyl)-[1,2,4]triazolo[4,3-b][1,2,4]triazin-3-yl)methyl)quinoline as a highly potent and selective c-Met inhibitor” (Eur J Med Chem, 2016).

Calls of active or inactive are those of the source. The rule behind the calls is not given here.

The term inhibition denotes the percentage by which the read-out fell short of the control. A word on the Tmax: it is the time from dosing to the highest level. Usually IC50 stands for the concentration that gives 50% inhibition.

Hepatocyte growth factor receptor (Canis lupus familiaris), sequence (Q75ZY9 whole entry): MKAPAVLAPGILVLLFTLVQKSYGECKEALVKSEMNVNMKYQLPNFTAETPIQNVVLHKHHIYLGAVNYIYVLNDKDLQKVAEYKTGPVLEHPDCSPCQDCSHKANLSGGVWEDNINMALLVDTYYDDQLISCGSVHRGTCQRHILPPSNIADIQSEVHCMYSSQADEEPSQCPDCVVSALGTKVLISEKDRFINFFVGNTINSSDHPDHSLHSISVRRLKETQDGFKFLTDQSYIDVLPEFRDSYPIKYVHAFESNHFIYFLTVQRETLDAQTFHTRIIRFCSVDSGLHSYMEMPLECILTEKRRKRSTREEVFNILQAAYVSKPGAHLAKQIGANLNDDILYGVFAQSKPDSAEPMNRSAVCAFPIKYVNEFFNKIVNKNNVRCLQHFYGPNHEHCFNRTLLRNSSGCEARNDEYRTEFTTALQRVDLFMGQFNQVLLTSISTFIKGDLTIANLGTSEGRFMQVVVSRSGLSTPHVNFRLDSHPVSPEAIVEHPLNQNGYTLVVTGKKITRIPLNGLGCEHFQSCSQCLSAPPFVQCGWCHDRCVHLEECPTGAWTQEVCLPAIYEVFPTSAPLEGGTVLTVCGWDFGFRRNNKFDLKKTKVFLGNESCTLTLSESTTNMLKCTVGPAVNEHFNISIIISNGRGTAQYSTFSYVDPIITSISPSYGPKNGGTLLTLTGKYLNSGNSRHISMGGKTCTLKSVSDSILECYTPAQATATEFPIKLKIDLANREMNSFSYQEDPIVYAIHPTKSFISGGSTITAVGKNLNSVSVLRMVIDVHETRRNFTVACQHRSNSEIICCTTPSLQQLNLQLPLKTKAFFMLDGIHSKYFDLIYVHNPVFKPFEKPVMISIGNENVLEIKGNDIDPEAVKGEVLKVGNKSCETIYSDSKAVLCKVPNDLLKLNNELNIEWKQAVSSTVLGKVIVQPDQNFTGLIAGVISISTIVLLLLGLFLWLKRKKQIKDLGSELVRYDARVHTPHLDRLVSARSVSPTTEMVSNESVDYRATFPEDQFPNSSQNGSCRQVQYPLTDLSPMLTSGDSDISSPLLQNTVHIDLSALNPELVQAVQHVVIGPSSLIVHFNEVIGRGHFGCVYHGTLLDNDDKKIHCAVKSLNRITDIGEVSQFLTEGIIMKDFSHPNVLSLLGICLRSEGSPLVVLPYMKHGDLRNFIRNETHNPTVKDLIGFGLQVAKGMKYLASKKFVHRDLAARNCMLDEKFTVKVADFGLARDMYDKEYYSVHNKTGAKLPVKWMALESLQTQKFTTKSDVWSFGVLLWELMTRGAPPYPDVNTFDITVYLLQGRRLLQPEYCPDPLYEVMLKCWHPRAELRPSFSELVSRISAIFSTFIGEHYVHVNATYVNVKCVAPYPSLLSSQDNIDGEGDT
Proto-oncogene tyrosine-protein kinase Src (Homo sapiens), sequence (P12931 2-536 limits assumed): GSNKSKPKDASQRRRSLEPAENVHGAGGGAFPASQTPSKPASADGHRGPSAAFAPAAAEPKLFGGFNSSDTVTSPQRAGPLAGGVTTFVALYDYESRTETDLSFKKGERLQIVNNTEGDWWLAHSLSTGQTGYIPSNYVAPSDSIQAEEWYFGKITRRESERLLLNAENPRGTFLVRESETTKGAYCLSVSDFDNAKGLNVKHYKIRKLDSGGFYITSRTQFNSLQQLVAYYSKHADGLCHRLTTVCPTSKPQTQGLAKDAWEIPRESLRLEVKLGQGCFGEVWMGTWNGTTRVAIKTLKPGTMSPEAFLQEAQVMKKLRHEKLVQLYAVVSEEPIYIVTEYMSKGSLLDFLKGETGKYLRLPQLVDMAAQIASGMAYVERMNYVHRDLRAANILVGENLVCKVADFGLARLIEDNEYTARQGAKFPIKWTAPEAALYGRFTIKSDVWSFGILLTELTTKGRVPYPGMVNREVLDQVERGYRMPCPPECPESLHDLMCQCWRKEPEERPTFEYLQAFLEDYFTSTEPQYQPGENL

As for `Fc1ccc(-c2cnc3nnc(C(F)(F)c4ccc5ncccc5c4)n3n2)cc1`, the Ratio IC50 was more than 10000 in data set [1]; 10000 in data set [3]; 10000 in data set [4]; 10000 in [11]; more than 10000 in data set [12]; 10000 in [15]. For the same compound, the “Ratio IC50” value in data set [19] and in [20] was 10000 throughout. Besides, the inhibition in vivo at 6.25 mg/kg in data set [2] was 46.8%. For the same compound, the inhibition in [5] was 13.7%; in [7], 26.8%; in data set [8], “Dose-dependent effect”. Also, the Activity result in data set [6] is “Non-toxic”. Also, the Tmax in data set [9] is 1 h. Also, the inhibition result in data set [10] and in data set [14] was “Active” throughout. Further, the IC50 in data set [13] is more than 1 µM; in data set [17], more than 10 µM; in data set [18], more than 10 µM. In data set [16], the inhibition in vivo at 25 mg/kg amounted to 97.1%.
